# Data reported in ChEMBL document CHEMBL1165950, “Design and synthesis of new potent anticancer pyrazoles with high FLT3 kinase inhibitory selectivity” (Bioorg Med Chem, 2010).
# What was measured:
# Type in all cases: functional
# Settings in all cases: read-out: Activity
# SNB-19 = test: Cytotoxicity against human SNB19 cells assessed as cell growth at 10 uM
# Method in brief: (§1)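 NCI-60 screen: cells grown in RPMI 1640 with 5% FBS and 2 mM L-glutamine, plated at 5000–40,000 cells/well according to doubling time, and preincubated 24 h at 37 °C, 5% CO2. The single 10 µM dose (DMSO stock) was added, then incubated 48 h. Cells were TCA-fixed and stained with 0.4% SRB, read at 515 nm, and growth % calculated against time-zero and control plates.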
# NCI-H322M = test: Cytotoxicity against human NCI-H322M cells assessed as cell growth at 10 uM; method in brief: as §1
# LOX IMVI = test: Cytotoxicity against human LOXIMVI cells assessed as cell growth at 10 uM; method in brief: as §1
# SK-MEL-2 = test: Cytotoxicity against human SK-MEL-2 cells assessed as cell growth at 10 uM; method in brief: as §1
# NCI-H522 = test: Cytotoxicity against human NCI-H522 cells assessed as cell growth at 10 uM; method in brief: as §1
# UACC-62 = test: Cytotoxicity against human UACC62 cells assessed as cell growth at 10 uM; method in brief: as §1
# DU-145 = test: Cytotoxicity against human DU145 cells assessed as cell growth at 10 uM
# Method in brief: (§2)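 Single-dose NCI-60 screen at 10 µM. Cells were grown in RPMI 1640 with 5% FBS and 2 mM L-glutamine, then treated for 48 h at 37 °C. Protein was measured by SRB staining with absorbance at 515 nm. Percentage growth was recorded, and inhibition percentage was calculated as 100 minus growth percentage.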
# 786-0 = test: Cytotoxicity against human 786-0 cells assessed as cell growth at 10 uM; method in brief: as §2
# SK-MEL-5 = test: Cytotoxicity against human SK-MEL-5 cells assessed as cell growth at 10 uM; method in brief: as §1
# MDA-MB-435 = test: Cytotoxicity against human MDA-MB-435 cells assessed as cell growth at 10 uM; method in brief: as §1
# [1] = Cytotoxicity against human Hs 578T cells assessed as cell growth at 10 uM; method in brief: as §2
# UO-31 = test: Cytotoxicity against human UO31 cells assessed as cell growth at 10 uM; method in brief: as §1
# MDA-MB-231 = test: Cytotoxicity against human MDA-MB-231 cells assessed as cell growth at 10 uM; method in brief: as §1
# PC-3 = test: Cytotoxicity against human PC3 cells assessed as cell growth at 10 uM; method in brief: as §1
# NCI-H460 = test: Cytotoxicity against human NCI-H460 cells assessed as cell growth at 10 uM; method in brief: as §1
# HCC 2998 = test: Cytotoxicity against human HCC2998 cells assessed as cell growth at 10 uM; method in brief: as §2
# BT-549 = test: Cytotoxicity against human BT549 cells assessed as cell growth at 10 uM; method in brief: as §2
# SNB-75 = test: Cytotoxicity against human SNB75 cells assessed as cell growth at 10 uM; method in brief: as §1
# OVCAR-4 = test: Cytotoxicity against human OVCAR4 cells assessed as cell growth at 10 uM; method in brief: as §1
# TK-10 = test: Cytotoxicity against human TK10 cells assessed as cell growth at 10 uM; method in brief: as §1
# HT-29 = test: Cytotoxicity against human HT-29 cells assessed as cell growth at 10 uM; method in brief: as §2
# OVCAR-3 = test: Cytotoxicity against human OVCAR-3 cells assessed as cell growth at 10 uM; method in brief: as §1
# U-251 = test: Cytotoxicity against human U251 cells assessed as cell growth at 10 uM; method in brief: as §1
# SN12C = test: Cytotoxicity against human SN12C cells assessed as cell growth at 10 uM; method in brief: as §1
# IGROV-1 = test: Cytotoxicity against human IGROV1 cells assessed as cell growth at 10 uM; method in brief: as §2
# MCF7 = test: Cytotoxicity against human MCF7 cells assessed as cell growth at 10 uM; method in brief: as §1
# MOLT-4 = test: Cytotoxicity against human MOLT4 cells assessed as cell growth at 10 uM; method in brief: as §1
# M14 = test: Cytotoxicity against human M14 cells assessed as cell growth at 10 uM; method in brief: as §1
# SK-OV-3 = test: Cytotoxicity against human SKOV3 cells assessed as cell growth at 10 uM; method in brief: as §1
# Malme-3M = test: Cytotoxicity against human MALME-3M cells assessed as cell growth at 10 uM; method in brief: as §1
# HOP-92 = test: Cytotoxicity against human HOP92 cells assessed as cell growth at 10 uM; method in brief: as §2
smiles,measurement,setting,value
COc1cc(C)cc(-c2c(-c3ccnc(-c4cccc(NC(C)=O)c4)c3)cnn2CC#N)c1,growth at 10 µM,SNB-19,89.6%
same,growth at 10 µM,NCI-H322M,96.9%
same,growth at 10 µM,LOX IMVI,97.5%
same,growth at 10 µM,SK-MEL-2,92.1%
same,growth at 10 µM,NCI-H522,82.5%
same,growth at 10 µM,UACC-62,81.6%
same,growth at 10 µM,DU-145,105%
same,growth at 10 µM,786-0,84%
same,growth at 10 µM,SK-MEL-5,86.9%
same,growth at 10 µM,MDA-MB-435,99.6%
same,growth at 10 µM,[1],99%
same,growth at 10 µM,UO-31,63.6%
same,growth at 10 µM,MDA-MB-231,86.5%
same,growth at 10 µM,PC-3,85.8%
same,growth at 10 µM,NCI-H460,107%
same,growth at 10 µM,HCC 2998,101%
same,growth at 10 µM,BT-549,79.1%
same,growth at 10 µM,SNB-75,72.4%
same,growth at 10 µM,OVCAR-4,99.7%
same,growth at 10 µM,TK-10,67.1%
same,growth at 10 µM,HT-29,99.4%
same,growth at 10 µM,OVCAR-3,109%
same,growth at 10 µM,U-251,94.3%
same,growth at 10 µM,SN12C,83%
same,growth at 10 µM,IGROV-1,98.4%
same,growth at 10 µM,MCF7,85%
same,growth at 10 µM,MOLT-4,82.8%
same,growth at 10 µM,M14,96.3%
same,growth at 10 µM,SK-OV-3,93.3%
same,growth at 10 µM,Malme-3M,108%
same,growth at 10 µM,HOP-92,79.6%
